Where “and” joins values, the source holds several entries; their conditions need not be identical. Equal entries are not always repeated. Square brackets hold non-standard residues; d marks the D form. Ends that are not written are not given here.
Experiments:
VQIVYK = VQIVYK inhibition assay; assay type: biochemical; conditions: 25 mM MOPS pH 7.2, 100 μM ThS, room temperature; for VQIVYK fibrillation inhibition, equimolar peptide: equimolar ratio with VQIVYK
tau K19 [1] = test: Tau K19 inhibition assay; assay type: biochemical, human; conditions: equimolar ratio with K19; 50 μM K19, pH 7.4, 37°C, quiescent
Summary of the method: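 K19 was expressed in E. coli BL21(DE3) with 1 mM IPTG and purified by boiling and cation exchange. Reactions held 50 μM K19 in 250 mM sodium phosphate pH 7.4 with 1 mM DTT, 12.5 μM heparin (6000 MW) and 10 μM ThS. Peptide was added from a 0.5 mM stock. Plates were read every 15 min (ex 440/em 510) at 37°C, quiescent, with 2 s shaking before reads. At least 3 replicates; lag time is the mean threshold-crossing time ± SD.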

ends of K19 fibers = test: Nanogold localization to fiber ends, electron microscopy blind counting; assay type: binding, human; conditions: for nanogold at fiber ends, significance vs nanogold alone: z-test versus unconjugated nanogold
Summary of the method: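 Cys-GGG-extended D-peptides were coupled to monomaleimido nanogold for 1 h at room temperature, and unbound peptide was removed by 10-kDa filtration. Conjugate (10 nM) was incubated 1 h with sonicated, heparin-free K19 fibers (1.67 μM by monomer) in 25 mM MOPS pH 7.2. Gold was enlarged with Goldenhance before EM. Particles within a 15 nm cutoff were scored as end- or side-bound by a blinded microscopist.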

K19 fibers = test: Nanogold binding to K19 fibers, electron microscopy blind counting; set-up: species or system human; conditions: z-test versus unconjugated nanogold
Summary of the method: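 Cys-Gly3-extended test D-peptide or scrambled control (60 nmol) was conjugated to 6 nmol monomaleimido nanogold (1 h, room temperature) and freed of peptide by 10 kDa cut-off. K19 fibers (100 μM K19, 25 μM heparin, overnight at 37°C, pH 7.4) were sonicated and washed. 10 nM conjugate or control was incubated 1 h with 1.67 μM fibers (by monomer) in 25 mM MOPS pH 7.2, then gold-enhanced for EM. Fiber-bound particles were counted blind as end or side.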

[2] = system: tau segment VQIVYK, and the K12 and K19 tau constructs; test: Fibrillation of tau segment VQIVYK and tau constructs K12 and K19; assay type: biochemical, human
Summary of the method: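 Un-seeded ThS fibrillation with peptides at specified molar ratios. For K12/K19: 50 μM protein, 250 mM phosphate pH 7.4, 1 mM DTT, 12.5 μM heparin, 10 μM ThS, 37°C; K12 shaken at 900 rpm, K19 quiescent; read every 15 min (ex 440/em 510). For VQIVYK: 25 mM MOPS pH 7.2 with PTFE beads, room temperature, read every 2 min. At least 3 replicates; lag time is the mean time to cross a threshold.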

soluble VQIVYK = test: 1H NMR binding to soluble VQIVYK; conditions: even at 70-fold molar excess of soluble VQIVYK, pH 5.0, 283 K
[3] = system: HIV-1 infection of TZM-bl cells; test: Effect of WW61 on poly-lysine mediated enhancement of HIV-1 infection; assay type: cell-based; conditions: poly-lysine/WW61 100, 20, 4, 0.8, 0.16, 0.032, 0.064 and 0 μg/ml during preincubation with virus
Summary of the method: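 The HIV-1 CCR5-tropic molecular clone came from 293T transfection, with p24 by ELISA. Poly-lysine was mixed 1:1 with test compound. 5-fold dilutions (100, 20, 4, 0.8, 0.16, 0.032, […], 0 μg/ml) were preincubated with an equal volume of virus for 5 min at room temperature. Of each, 20 μl went onto 180 μl TZM-bl cells (LTR-lacZ). β-galactosidase in lysates was read 2 days later by luminescence (RLU/s).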

[4] = system: HIV-1 infection of TZM-bl cells; test: Effect of WW61, GIHKQK and PYKLWN on HIV-1 infection; assay type: cell-based; conditions: 150, 30, 6, 1.2 and 0 μg/ml during preincubation with virus
VQIVYK fibers = test: 1H NMR binding to VQIVYK fibers
tau K19 [5] = test: Electron microscopy of K19 fibrillation; assay type: biochemical, human; conditions: incubation with peptide; negative stain, 1% uranyl acetate
Summary of the method: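 Recombinant K19 (E. coli BL21(DE3); boiled lysate, cation exchange) was incubated at 50 μM with peptide. Buffer was 250 mM sodium phosphate pH 7.4 with 1 mM DTT, 12.5 μM heparin and 10 μM ThS, held quiescent at 37°C. Samples were spotted on glow-discharged carbon/formvar copper grids for 3 min, rinsed with water, stained with 1% uranyl acetate for 90 s, and imaged by TEM.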

tau K12 = test: Tau K12 inhibition assay, un-seeded; assay type: biochemical, human; conditions: 50 μM K12, pH 7.4, 37°C
tau fiber elongation = tau fiber elongation (Homo sapiens, UniProt P10636); test: Tau fibrillation kinetic analysis; assay type: biochemical; conditions: increasing concentrations of inhibitor peptide
Chain of tau fiber elongation (P10636 186-283 isoform P10636-2 limits assumed): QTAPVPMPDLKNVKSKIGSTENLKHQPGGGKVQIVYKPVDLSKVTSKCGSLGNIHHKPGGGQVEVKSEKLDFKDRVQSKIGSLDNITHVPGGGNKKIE
Summary of the method: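 Nucleation (k1) and propagation (k2) rates were fitted from the ThS fibrillation traces of the tau construct assays. The fit used the Finke-Watzky 2-step form, with plateau values fixed first and the remaining parameters fitted by non-linear least-squares regression.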

amyloid beta(1-42) = test: Amyloid beta fibrillation assay; assay type: biochemical; conditions: 11.5 μM Aβ1-42, 11.5 μM D-TLKIVW, 10 μM ThT, 100 mM Bicine pH 9.1, 37°C, 4 replicates
Summary of the method: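 Aβ1-42 was diluted to 0.2 mg/ml in 50 mM NH4OH and 0.2 μm filtered. Final mix: 11.5 μM Aβ1-42, 10 μM ThT, 23 mM NH4OH, 100 mM Bicine pH 9.1, with or without 11.5 μM test D-peptide. Four replicates were run at 37°C with continuous 960 rpm shaking (1 mm diameter), reading ThT every minute at Ex 444/Em 482.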

[6] = molecular target: T1, tau VQIVYK segment fibers (Homo sapiens); test: NMR
T1 chain: VQIVYK

## D-TIWKVL
VQIVYK
  VQIVYK fibrillation inhibition, equimolar peptide: little inhibitory effect
Tau K19 [1]
  K19 fibrillation inhibition, equimolar peptide: little inhibitory effect

## CGGG-(D)-TLKIVW [nanogold-D-TLKIVW]
Ends of K19 fibers; n = 86, 10 nM conjugate, 1.67 μM K19 fibers, pH 7.2, 1 hour
  number of fiber-bound nanogold particles localizing to fiber ends (xend), n = 86: 49
Ends of K19 fibers
  nanogold at fiber ends, significance vs nanogold alone: significantly different from nanogold alone
K19 fibers
  nanogold bound to fibers, significance vs nanogold alone: significantly different from nanogold alone

## L-TLKIVW
[2]; diastereomer compared with D-TLKIVW, ThS fluorescence
  effectiveness of diastereomer relative to D-TLKIVW: less effective than D-TLKIVW

## D-LKTWIV
VQIVYK
  VQIVYK fibrillation inhibition, equimolar peptide: little inhibitory effect
Tau K19 [1]
  K19 fibrillation inhibition, equimolar peptide: little inhibitory effect
Soluble VQIVYK
  change in indole proton chemical shift with soluble VQIVYK: Only a slight change in the chemical shifts

## CGGG-(D)-LKTWIV [nanogold-D-LKTWIV]
Ends of K19 fibers
  nanogold at fiber ends, significance vs nanogold alone: does not differ significantly from nanogold alone
K19 fibers
  nanogold bound to fibers, significance vs nanogold alone: does not differ significantly from nanogold alone

## D-TIKWVL
VQIVYK
  VQIVYK fibrillation inhibition, equimolar peptide: little inhibitory effect
Tau K19 [1]
  K19 fibrillation inhibition, equimolar peptide: little inhibitory effect

## H-[W-H-K-chAla-W-hydroxyTic]-OH [WW61]
[3]
  effect on poly-lysine mediated HIV infectivity: no inhibitory effect on poly-lysine mediated HIV infectivity
[4]
  effect on HIV infectivity in the absence of SEVI: does not affect HIV infectivity

## D-TLKIVW
VQIVYK; sub-equimolar concentration relative to VQIVYK
  VQIVYK fiber formation delay, sub-equimolar peptide: delays fiber formation even at sub-equimolar concentration
[2]; un-seeded reactions
  lag time in un-seeded reactions: large increase in lag time
VQIVYK fibers; 1H NMR, 500 MHz, fibers containing 0 to 1500 μM VQIVYK monomers
  estimated affinity constant for fibers: low micromolar range
VQIVYK fibers; from apparent Kd of 2 μM, VQIVYK fibers
  standard free binding energy (ΔGbinding): ~ 7.4 kcal/mol and 7.4 kcal/mol
Tau K19 [5]
  K19 fibrillation by electron microscopy: prevents K19 fibrillation
Tau K12; five-fold molar excess, some experimental replicates
  delay of K12 fibrillation, five-fold molar excess: more than two weeks in some experimental replicates
Tau K12; sub-equimolar concentration relative to K12
  K12 fiber formation delay, sub-equimolar peptide: delays fiber formation even at sub-equimolar concentration
Tau fiber elongation
  fiber elongation rate: fiber elongation rate decreases in the presence of increasing concentrations of inhibitor peptide
Soluble VQIVYK
  change in indole proton chemical shift with soluble VQIVYK: Only a slight change in the chemical shifts
Amyloid beta(1-42)
  block of amyloid beta fibrillation: unable to block the fibrillation of amyloid beta

## [dT][dL][dK][dI][dV][dW] [D-TLKIVW]
[6]
  Kd: ~2000 nM
